Arbovirus anti: antivirals against arbovirus infection, primary screen, cell-based, full library, 10K replicate subset; arbovirus infection cell-based antiviral screen; inhibition, % at 10 µM; 200,000 compounds, 0.37% hits; in the data active = inhibition above about 30%
PKD1 kinase inh: inhibitors of human PKD1 kinase, biochemical, fluorescence polarization. Serine/threonine-protein kinase D1 (Homo sapiens), Q15139. PKD1 kinase fluorescence polarization assay. inhibition, % (no concentration beside the values). 200,000 compounds, 0.056% hits; in the data active = inhibition above about 50%
TNAP inh no acc: human TNAP enzyme inhibitors, primary screen, biochemical, luminescent, no phosphate acceptor, uHTS; Alkaline phosphatase, tissue-nonspecific isozyme (Homo sapiens), P05186; purified TNAP, CDP-star luminescence, 30 min; inhibition, % at 20 µM; 200,000 compounds, 0.26% hits;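 active = tissue-nonspecific alkaline phosphatase inhibition above about 50% at 20 µM in the single-dose screen, limit read from the data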;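 note: 0% = DMSO negative control and 100% = EDTA positive control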
Target sequence (P05186 whole entry, looked up): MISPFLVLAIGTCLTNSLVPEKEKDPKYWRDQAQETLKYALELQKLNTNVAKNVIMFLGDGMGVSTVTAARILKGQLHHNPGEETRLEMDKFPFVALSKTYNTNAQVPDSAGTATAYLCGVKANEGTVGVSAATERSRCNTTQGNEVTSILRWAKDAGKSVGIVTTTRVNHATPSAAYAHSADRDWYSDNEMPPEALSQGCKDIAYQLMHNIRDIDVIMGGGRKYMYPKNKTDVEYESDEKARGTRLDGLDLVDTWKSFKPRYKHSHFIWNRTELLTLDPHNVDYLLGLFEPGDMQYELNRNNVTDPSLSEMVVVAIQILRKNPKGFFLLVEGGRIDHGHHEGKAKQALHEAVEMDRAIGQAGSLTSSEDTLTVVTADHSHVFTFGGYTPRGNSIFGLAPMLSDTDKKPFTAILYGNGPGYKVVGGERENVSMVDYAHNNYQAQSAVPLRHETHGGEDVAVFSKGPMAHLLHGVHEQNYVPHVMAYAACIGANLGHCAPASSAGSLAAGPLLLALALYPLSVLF
TNAP act hiacc: TNAP activators at high phosphate acceptor level, primary screen, biochemical, luminescence, uHTS; Alkaline phosphatase, tissue-nonspecific isozyme (Homo sapiens), P05186; purified TNAP, CDP-star luminescence, 1 M DEA, 30 min; active compounds read high; 0 = EDTA background, 1 = DMSO-only activity; activation factor at 20 µM; 200,000 tested, under 10 active; AID 1136, 2008;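 active = activation factor at least 2 at 20 µM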
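Control set: EDTA negative control, DMSO positive control / Assay system: human TNAP / Quantity: TNAP 1/800 final / Evaluation: TNAP activation factor scaled between EDTA and DMSO control wells / Measured by: luminescent substrate turnover signal / Compound dosing: one dose, 20 µM / Times: 30 min enzyme reaction at room temperature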
TNAP inh hi DEA: human TNAP enzyme inhibitors, primary screen, biochemical, luminescent, high phosphate acceptor level, uHTS; 200,000 compounds, 0.03% hits; AID 1135, 2008; purified TNAP, CDP-star luminescence, 1 M DEA; inhibition, % at 20 µM;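 active = over 50% inhibition of tissue-nonspecific alkaline phosphatase at 20 µM in the single-dose screen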;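 note: plate controls were DMSO wells for no effect and EDTA-quenched wells as full inhibition for full effect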
An asterisk follows results filed as active; i = inactive; nt = not tested or not shown. Rows were chosen to be rich in hits. Some 0.73% of all compounds tested hit in one or more screens of this group.

SMILES	Arbovirus anti	PKD1 kinase inh	TNAP inh no acc	TNAP act hiacc	TNAP inh hi DEA
O=CN1CCN(C(=O)c2ccc(-c3nc4ccccc4s3)s2)CC1	-9	2	-6	1	1
N#CC1=C(N)Oc2n[nH]c(-c3cccs3)c2C1C1CCCCC1 (stereo unspecified)	-46	-2	23	1	-2
CCc1nnc(NS(=O)(=O)c2ccc(N/C=C\C(=O)c3ccc4ccccc4c3)cc2)s1	34*	-6	-12	1	-1
CCOc1ccc(-n2c(C)cc(/C=C3/C(=N)N4C(=NC3=O)SN=C4S(C)(=O)=O)c2C)cc1	42*	-1	-6	1	0
COC(=O)Cc1cc(=O)[nH]c(Nc2nc3ccccc3o2)n1	-4	-14	75*	1	-4
COc1ccc(-c2nc(NC(=O)c3ccc(OCC(=O)N4CCOCC4)c(OC)c3)sc2C)cc1	45*	1	-13	1	0
CCOc1ccc(CCNC(=O)C2=C(C)C(=O)OC23CCCCC3)cc1OCC	8	-6	-4	1	1
CC(Sc1ccccc1)C(=O)NN=C1CCN(C)CC1 (stereo unspecified)	2	-4	-21	1.1	-5
COc1cccc(C2=CC(c3ccc(C)cc3)n3ncnc3N2)c1 (stereo unspecified)	66*	-5	-5	1.1	-5
CCOc1ccc(S(=O)(=O)Nc2nc3ccccc3nc2Nc2ccc(N3CCOCC3)cc2)cc1	-4	-4	-1	0.9	7
CN(CCc1ccccn1)C(=O)CCC1CCCN(C(=O)c2ccccn2)C1 (stereo unspecified)	3	1	-2	1	-2
O=C(NCc1ccccn1)c1ccc(CNS(=O)(=O)c2ccc(F)cc2)cc1	-1	-4	-2	0.9	6
Nc1cc(=O)[nH]c(SCc2csc(-c3ccccc3)n2)n1	-3	-5	-17	1	-3
CN(CCc1ccccn1)C(=O)CCC1CCCN(C(=O)c2n[nH]c3c2CCCC3)C1 (stereo unspecified)	5	-3	70*	1	-4
CSc1ncc(Cl)c(C(=O)C(C#N)c2nc3c(C)cc(C)cc3c(=O)[nH]2)n1 (stereo unspecified)	41*	5	-9	1	-2
C=CCSc1nc2c(sc3nc(C)cc(C)c32)c(=O)[nH]1	65*	3	-6	1.1	-7
COc1cc(/C=C/C(=O)c2ccc(C)c([N+](=O)[O-])c2)cc(OC)c1O	-34	4	50	0.4	59*
CCCCCCCCCCSc1n[nH]c(NC(C)=O)n1	-5	-8	-74	1	2
CN(C)c1ccc(/C=C/c2ccc3ccccc3[n+]2C)cc1	-23	-3	57*	0.4	57*
Cc1nc2c(c3c1[nH]c1ccccc13)C(O)CC(C)(C)C2 (stereo unspecified)	54*	-9	-6	1	-4
O=C(O)c1cccc(-n2cccc2/C=C2/NC(=O)N(c3ccc(Cl)cc3)C2=O)c1	32*	-8	-3	1	4
Cc1[nH]nc2c1C(=O)CC(C)(C)C2	-1	4	55*	1	-1
O=c1cnn([C@@H]2O[C@H](CO)[C@@H](O)[C@H]2O)c(=O)[nH]1	78*	-5	-5	1	3
CC(=O)n1nc(-c2ccccc2)nc1NCc1ccc(N(C)C)cc1	-2	-9	50*	1	-4
CCc1nnc(NS(=O)(=O)c2ccc(NC(=O)c3ccc(Cl)cc3)cc2)s1	1	-3	-2	1	-5
SMILES	Arbovirus anti	PKD1 kinase inh	TNAP inh no acc	TNAP act hiacc	TNAP inh hi DEA
Cc1cc(C)nc(NCCO)n1	0	1	-5	1.1	-7
COCCCNc1c2c3c(cccc3[nH]c1=O)C(=O)c1ccccc1-2	-31	110*	3	0.9	13
Cc1nc(NS(=O)(=O)c2ccccc2C)c2c3c(sc2n1)CCC3	38*	-3	-7	1	-1
COCCN1C(=O)/C(=C/c2ccc(Oc3ccc([N+](=O)[O-])cn3)c(OC)c2)SC1=Nc1ccccc1	32*	-3	-1	1	2
COc1ccc2nc(NC(=O)C3CCN(S(=O)(=O)c4cnc[nH]4)CC3)sc2c1	15	-2	-6	1	2
COc1cc([N+](=O)[O-])ccc1NC(=O)CCCOc1cc(C)ccc1C	-7	4	-7	1	3
O=C(/C=C/c1cccc([N+](=O)[O-])c1)N1CCN(c2ccc(F)cc2)CC1	-3	1	-7	1	-4
O=C(O)c1cc(C(=O)C2CC2)c[nH]1	5	0	-12	1	-5
COc1ccc(-n2cccc2/C=C2/NC(=O)N(c3cccc(Cl)c3)C2=O)cc1	-4	9	-14	1	2
O=c1[nH]c2ccc(S(=O)(=O)N3CCN(c4ccccc4F)CC3)cc2s1	38*	8	-5	1.1	-5
Cc1ccc(C(=O)Nc2ccccc2-c2ccccc2)o1	-5	-4	-3	1	1
O=C(Cc1ccccc1)N/N=C/c1ccc2c(c1)OCO2	19	-1	3	1	5
O=C1C2CC=CCC2C(=O)N1c1n[nH]c(Cc2ccccc2)n1 (stereo unspecified)	-5	-10	96*	1	2
COc1ccc(Cn2c(C)c(C)c(C#N)c2NC(=O)Nc2cccc(C)c2)cc1	52*	-9	-16	1.1	-8
COc1ccccc1NC(=O)CCN1C(=O)c2ccccc2S1(=O)=O	3	0	-5	1	-2
O=c1[nH]n2c(=O)c3c([nH]c2c1N=Nc1cccc(C(F)(F)F)c1)CCCC3	37*	1	-44	0.8	20
COc1ccc(C2=NN(C(N)=S)C(c3ccco3)C2)cc1 (stereo unspecified)	-3	-7	-4	1	2
COc1ccc(-c2[nH]ncc2CNCCCSC)cc1F	0	0	28	1	-1
CSc1n[nH]c(NC(C)=O)n1	15	-1	50*	1	4
COc1ccc(OC)c(N(CC(=O)N2CCN(c3cc(Cl)ccc3C)CC2)S(C)(=O)=O)c1	41*	-5	-13	1.1	-6
COC(=O)c1ccccc1N1CCS(=O)(=O)CC1	5	-3	-7	1	-5
CCC1=NN2C(=N)/C(=C\c3cccn3-c3cccc(Cl)c3)C(=O)N=C2S1	23	-2	-5	1	-2
